The record followed here is ChEMBL document CHEMBL1124397, “A novel class of "GABAergic" agents: 1-aryl-3-(aminoalkylidene)oxindoles” (J Med Chem, 1989).

One series relates to P23576. The series is described as follows: Administered at a dose 320 umol/kg intraperitoneally before [3H]Flunitrazepam ([3H]-FNP) in mouse brain expressed as percent of control. The format is functional, tissue-based. An outline of the steps:
(§1)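 Mice in groups of five received test compound or vehicle ip 1 h before 200 μCi/kg [3H]FNP iv and were killed 20 min later. Brains were homogenized in 40 volumes of ice-cold 50 mM Tris-HCl pH 7.7. Triplicate 1.0-mL samples were filtered on glass fiber, washed with cold buffer and counted. Bound FNP is given as % of vehicle-treated mice.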

For series [1], the system named is Mus musculus. Description: Activity to antagonise mercaptopropionic acid (MPA) induced convulsions in mouse after subcutaneous administration; the value ranges from 32-100. Particulars: sc. The format is functional. An outline of the steps: (§2)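 Male Swiss CD mice (17–21 g), fasted 18 h, in groups of five. […] One hour later MPA 32 mg/kg ip. Protection meant no convulsions during 10 min of observation.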

For series [2], the system named is Mus musculus. Description: Compound was tested for enhancement of [3H]flunitrazepam ([3H]-FNP) binding to mouse brain after intraperitoneal administration at a dose of 100uM/kg, expressed as percent of control. The format is functional. The gist of the method: as §1
For series [3], the system named is Mus musculus. Description: Activity to antagonise mercaptopropionic acid (MPA) induced convulsions in mouse after intraperitoneal administration. The series is classed as functional. Particulars: ip.
Series [4] deals with Mus musculus. The series is described as follows: Compound was tested for enhancement of [3H]Flunitrazepam ([3H]-FNP) binding to mouse brain after intraperitoneal administration at a dose of 3.2uM/kg, expressed as percent of control. The format is functional. The gist of the method:
as §1

A short description of series [5]: Toxicity measured in mouse by subcutaneous administration. The format is organism-based. Particulars: in vivo, sc. An outline of the steps:
(§3)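 Mouse LD50 in mg/kg after sc or ip dosing, by the route named in each line.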

Series [6] concerns Mus musculus. The series is described as follows: Activity to antagonise mercaptopropionic acid (MPA) induced convulsions in mouse after subcutaneous administration; value ranges from 3.2-5.6. The format is functional. Particulars: sc. An outline of the steps: as §2
The test system of series [7] is Mus musculus. Description: Activity to antagonise cyclic GMP after administration of isoniazid in mouse brain; value ranges from 0.3-1. The series is classed as functional.
For series [8], the system named is Mus musculus. The series is described as follows: Ability to displace [3H]Flunitrazepam ([3H]FNP) binding to mouse brain after intraperitoneal administration at a dose 32uMl/kg, expressed as percent of control. The format is functional. An outline of the steps:
as §1

Series [9] in a line: Toxicity was measured in mouse by intraperitoneal administration. The conditions noted are these: in vivo, ip. An outline of the steps: as §3
Series [10] has as its system Mus musculus. Description: Compound was tested for enhancement of [3H]Flunitrazepam ([3H]FNP) binding to mouse brain after intraperitoneal administration at a dose of 32uM/kg, expressed as percent of control. The series is classed as functional. The gist of the method: as §1
For series [11], the target named is GABA-A receptor; anion channel (Rattus norvegicus) (UniProt O09028+P15431+P18506+P18508+P19969+P20236+P23574+P23576+P28471+P28473+P30191+P62813+P63079+P63138+Q91ZM7+Q9ES14). Description: Antagonism of mercaptopropionic acid (MPA) induced convulsions in mouse. The format is functional, organism-based.
For series [12], the system named is Mus musculus. The series is described as follows: Activity to antagonise cyclic GMP after administration of isoniazid in mouse brain; value ranges from 0.1-0.3. The series is classed as functional.
The nature of series [13]: Ability to displace [3H]flunitrazepam ([3H]-FNP) binding to mouse brain after intraperitoneal administration at a dose 320 umol/kg. The series is classed as functional, organism-based. Particulars: at 320 µmol/kg. The gist of the method: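 Mice in groups of five got test agent or vehicle ip 1 h before iv [3H]FNP at 200 μCi/kg, then were killed 20 min later by cervical dislocation. Brains were frozen and homogenized in 40 volumes of ice-cold 50 mM Tris-HCl pH 7.7. Triplicate samples were filtered on glass fiber, washed with cold buffer and counted. Bound label is expressed as % of vehicle-treated mice.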

Series [14] has as its system Mus musculus. The series is described as follows: Compound was tested for enhancement of [3H]Flunitrazepam ([3H]FNP) binding to mouse brain after intraperitoneal administration at a dose of 10 uM/kg, expressed as percent of control. The series is classed as functional. The gist of the method: as §1

Some results are limits rather than exact numbers.

Sequence of P23576 (P23576 whole entry): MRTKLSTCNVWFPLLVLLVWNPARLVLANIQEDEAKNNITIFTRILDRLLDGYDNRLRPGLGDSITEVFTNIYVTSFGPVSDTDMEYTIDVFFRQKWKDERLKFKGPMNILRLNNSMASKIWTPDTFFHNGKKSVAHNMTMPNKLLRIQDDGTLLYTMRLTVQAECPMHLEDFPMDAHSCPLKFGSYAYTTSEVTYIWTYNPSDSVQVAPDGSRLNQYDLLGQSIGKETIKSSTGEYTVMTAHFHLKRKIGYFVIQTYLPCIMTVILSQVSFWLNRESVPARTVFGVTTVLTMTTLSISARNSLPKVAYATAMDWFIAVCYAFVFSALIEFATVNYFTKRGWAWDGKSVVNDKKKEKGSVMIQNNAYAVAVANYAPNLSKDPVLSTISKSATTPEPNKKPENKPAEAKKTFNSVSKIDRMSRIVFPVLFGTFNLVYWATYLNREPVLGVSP

In general, ED50 refers to the midpoint of the dose-response relation. `COc1cccc(N2C(=O)/C(=C3/CCCN3C)c3ccccc32)c1` yielded a Control in the series on P23576 of 214%. Moreover, the ED50 in the series with Mus musculus [1] is 100 mg/kg.
The LD50 is the dose at which mortality reaches 50%. For `COc1ccc(N2C(=O)/C(=C3/CCCN3C)c3ccccc32)cc1`, the Control is 192% in the series with Mus musculus [2]; 105% in the series with Mus musculus [4]; 211% in the series with P23576; 103% in the series on Mus musculus [8]; 125% in the series with Mus musculus [10]. The ED50 was roughly 3.2 mg/kg in the series with Mus musculus [3], 5.6 mg/kg in the series on Mus musculus [6] and 1 mg/kg in the series with Mus musculus [7]. Also, the figures for the LD50 in series [5] and in series [9] were greater than 1000 mg/kg and greater than 320 mg/kg, respectively.
For the molecule `CN(C)/C=C1\C(=O)N(c2ccc(Cl)c(Cl)c2)c2ccccc21`, the median effective dose (ED50) is greater than 100 mg/kg in series [11] and 0.1 mg/kg in the series on Mus musculus [12]. The molecule further came in with a [3H]flunitrazepam binding in series [13] of 144%.
`CN1CCC/C1=C1/C(=O)N(c2cccc(Cl)c2)c2ccccc21`: the Control in the series on Mus musculus [2] was 132%; in the series with Mus musculus [14], 105%; in the series on P23576 it was 192%; in the series with Mus musculus [10], 105%. Also, the ED50 in the series with Mus musculus [3] was roughly 3.2 mg/kg; in series [11] it was greater than 100 mg/kg. Also, the LD50 in series [5] is greater than 1000 mg/kg; in [9], greater than 320 mg/kg.
